Assay results: ChEMBL document CHEMBL1773020, “Discovery of fused bicyclic agonists of the orphan G-protein coupled receptor GPR119 with in vivo activity in rodent models of glucose control” (Bioorg Med Chem Lett, 2011)
Calls of active or inactive are those of the source. The calls are words filed in the database; no cut-off is given here.

Key:
[1] = molecular target: T1, Glucose-dependent insulinotropic receptor (Rattus norvegicus, UniProt Q7TQN8); assay: Agonist activity at rat GPR119 by melanophore assay; type: functional
T1 sequence (Q7TQN8 whole entry): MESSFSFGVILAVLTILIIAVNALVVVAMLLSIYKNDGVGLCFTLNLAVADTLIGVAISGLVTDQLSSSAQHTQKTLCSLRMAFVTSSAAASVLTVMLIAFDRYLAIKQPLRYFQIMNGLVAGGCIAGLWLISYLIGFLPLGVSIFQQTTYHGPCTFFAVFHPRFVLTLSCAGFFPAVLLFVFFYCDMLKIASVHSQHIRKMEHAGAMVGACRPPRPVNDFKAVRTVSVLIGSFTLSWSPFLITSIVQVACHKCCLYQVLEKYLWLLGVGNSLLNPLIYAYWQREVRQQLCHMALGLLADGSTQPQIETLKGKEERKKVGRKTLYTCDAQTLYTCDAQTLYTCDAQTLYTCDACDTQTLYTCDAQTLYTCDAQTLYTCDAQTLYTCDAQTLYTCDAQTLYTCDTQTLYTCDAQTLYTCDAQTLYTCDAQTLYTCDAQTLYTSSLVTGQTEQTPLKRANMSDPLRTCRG
In short: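 Agonist EC50 measured in melanophores transfected with the human or rat GPR119 receptor sequence. Values are means of multiple determinations (n).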

[2] = Aqueous solubility of the compound; type: physicochemical; conditions: buffer
Rattus norvegicus [3] = assay: Antidiabetic activity in po dosed Sprague-Dawley rat assessed as oral glucose tolerance; type: functional; conditions: read-out: MED
In short: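 SD rats were fasted 3–16 h, and compound was given po at −30 min after a tail-nick glucose reading. At time 0, glucose 3 g/kg po (6 ml/kg) was given. Glucometer readings were taken at 0, 30, 60 and 120 min. Each rat was used twice, one week apart.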

Mus musculus = assay: Antidiabetic activity in po dosed C57/BL6 mouse assessed as oral glucose tolerance; type: functional; conditions: read-out: MED
In short: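 C57/BL6 mice were handled twice and fasted 3–16 h. Compound was given 0–30 min before the first sample. At time 0 a glucose bolus ([…] as printed, po) was given. Tail-nick glucose was read by glucometer at 0, 20, 40, 60 and 120 min.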

[4] = Plasma protein binding in female cynomolgus monkey; type: ADME, cell-free, Macaca fascicularis; conditions: read-out: PPB
[5] = Plasma protein binding in male cynomolgus monkey; type: ADME, cell-free, Macaca fascicularis; conditions: read-out: PPB
[6] = Plasma protein binding in human; type: ADME, cell-free; conditions: read-out: PPB
[7] = Plasma protein binding in female rat; type: ADME, cell-free; conditions: read-out: PPB (converted)
[8] = Plasma protein binding in male rat; type: ADME, cell-free; conditions: read-out: PPB (converted)
Cytochrome P450 2C9 = Cytochrome P450 2C9 (Homo sapiens, UniProt P11712); assay: Inhibition of CYP2C9; type: ADME
In short: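 Inhibition constant (Ki) determined in human hepatic microsomes.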

Caco-2 = assay: Apparent permeability across human Caco2 cells; type: ADME, cell-based
Salmonella typhimurium = assay: Mutagenic activity in Salmonella Typhimurium; type: toxicity, organism-based; conditions: salmonella enterica subsp. enterica serovar typhimurium
[9] = Mutagenic activity in mouse lymphoma; type: toxicity
[10] = Mutagenic activity in mouse micronuclei; type: toxicity
[11] = molecular target: Voltage-gated inwardly rectifying potassium channel KCNH2 (Homo sapiens, UniProt Q12809); assay: Inhibition of human ERG by patch clamp assay
Rattus norvegicus [12] = assay: Antidiabetic activity in hyperglycemic Sprague-Dawley rat model assessed as glucose dependent insulin release at 0.08 mg/kg/min, iv; type: functional, organism-based
In short: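 Hyperglycemic clamp in male SD rats fasted overnight. After 1 h of baseline glucose and insulin sampling, vehicle or compound was infused into the jugular vein for 2 h. Glucose was clamped at 100 mg/dl for hours 1–2, then raised to 300 mg/dl for hour 3 by a 30% glucose bolus and variable infusion. Plasma insulin was followed.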

[13] = Tmax in po dosed mouse; type: ADME, organism-based; conditions: in vivo
[14] = Tmax in po dosed Sprague-Dawley rat; type: ADME, organism-based; conditions: in vivo
[15] = Tmax in po dosed cynomolgus monkey; type: ADME, organism-based, Macaca fascicularis; conditions: in vivo
[16] = Tmax in po dosed dog; type: ADME, organism-based, Canis lupus familiaris; conditions: in vivo
[17] = Oral bioavailability in mouse; type: ADME, organism-based; conditions: in vivo
[18] = Oral bioavailability in Sprague-Dawley rat; type: ADME, organism-based; conditions: in vivo
[19] = Oral bioavailability in cynomolgus monkey; type: ADME, organism-based, Macaca fascicularis; conditions: in vivo
[20] = Oral bioavailability in dog; type: ADME, organism-based, Canis lupus familiaris; conditions: in vivo
Cynomolgus monkey = assay: Volume of distribution at steady state in po dosed cynomolgus monkey; type: ADME, organism-based, Macaca fascicularis; conditions: in vivo
Rattus norvegicus [21] = assay: Volume of distribution at steady state in po dosed Sprague-Dawley rat; type: ADME, organism-based; conditions: in vivo
[22] = Elimination half life in iv dosed mouse; type: ADME, organism-based; conditions: in vivo, read-out: beta t1/2 (converted)
[23] = Elimination half life in iv dosed Sprague-Dawley rat; type: ADME, organism-based; conditions: in vivo, read-out: beta t1/2 (converted)
[24] = Elimination half life in iv dosed cynomolgus monkey; type: ADME, organism-based, Macaca fascicularis; conditions: in vivo, read-out: beta t1/2 (converted)
[25] = Elimination half life in iv dosed dog; type: ADME, organism-based, Canis lupus familiaris; conditions: in vivo, read-out: beta t1/2 (converted)
Rattus norvegicus [26] = assay: Antidiabetic activity in ZDF rat assessed as blood glucose level at 30 mg/kg, po measured on day 56; type: functional
In short: (§1)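 Male ZDF rats, 6 weeks old, baseline weight 200–250 g, were split into 3 groups by fed body weight and blood glucose. They received vehicle (100% PEG400) or compound daily for 56 days, n = 5–7 per group. Blood glucose and HbA1c were determined on days 1, 31 and 56, and body weight gain was recorded. Results are mean ± standard error.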

Rattus norvegicus [27] = assay: Antidiabetic activity in ZDF rat assessed as glycated hemoglobin level at 30 mg/kg, po measured on day 1; type: functional; in short: as §1
Rattus norvegicus [28] = assay: Antidiabetic activity in ZDF rat assessed as glycated hemoglobin level at 30 mg/kg, po measured on day 56; type: functional; in short: as §1
Rattus norvegicus [29] = assay: Antidiabetic activity in ZDF rat assessed as blood glucose level at 10 mg/kg, po measured on day 56; type: functional; in short: as §1
Rattus norvegicus [30] = assay: Antidiabetic activity in ZDF rat assessed as glycated hemoglobin level at 10 mg/kg, po measured on day 1; type: functional; in short: as §1
Rattus norvegicus [31] = assay: Antidiabetic activity in ZDF rat assessed as glycated hemoglobin level at 10 mg/kg, po measured on day 56; type: functional; in short: as §1
Rattus norvegicus [32] = assay: Antidiabetic activity in ZDF rat assessed as body weight gain at 10 mg/kg, po measured on day 56; type: functional; in short: as §1
Rattus norvegicus [33] = assay: Antidiabetic activity in ZDF rat assessed as body weight gain at 30 mg/kg, po measured on day 56; type: functional; in short: as §1
Rattus norvegicus [34] = assay: Antidiabetic activity in ZDF rat assessed as glycated hemoglobin level at 30 mg/kg, po measured on day 31
Rattus norvegicus [35] = assay: Antidiabetic activity in ZDF rat assessed as glycated hemoglobin level at 10 mg/kg, po measured on day 31

Chain of Cytochrome P450 2C9 (P11712 whole entry): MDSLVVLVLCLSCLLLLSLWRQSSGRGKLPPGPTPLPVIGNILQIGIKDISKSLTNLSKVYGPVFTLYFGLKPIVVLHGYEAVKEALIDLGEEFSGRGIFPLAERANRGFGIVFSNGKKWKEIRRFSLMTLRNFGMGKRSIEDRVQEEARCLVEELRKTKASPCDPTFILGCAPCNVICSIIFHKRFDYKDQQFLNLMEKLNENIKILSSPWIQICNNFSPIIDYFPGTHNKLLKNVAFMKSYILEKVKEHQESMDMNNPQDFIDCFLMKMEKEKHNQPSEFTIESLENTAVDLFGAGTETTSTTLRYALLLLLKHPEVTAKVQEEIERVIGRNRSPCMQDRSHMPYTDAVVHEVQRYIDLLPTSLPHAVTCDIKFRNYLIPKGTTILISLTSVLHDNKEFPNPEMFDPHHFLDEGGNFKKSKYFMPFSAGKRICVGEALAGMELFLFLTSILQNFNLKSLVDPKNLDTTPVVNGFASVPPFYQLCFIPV
Chain of Voltage-gated inwardly rectifying potassium channel KCNH2 (Q12809 whole entry): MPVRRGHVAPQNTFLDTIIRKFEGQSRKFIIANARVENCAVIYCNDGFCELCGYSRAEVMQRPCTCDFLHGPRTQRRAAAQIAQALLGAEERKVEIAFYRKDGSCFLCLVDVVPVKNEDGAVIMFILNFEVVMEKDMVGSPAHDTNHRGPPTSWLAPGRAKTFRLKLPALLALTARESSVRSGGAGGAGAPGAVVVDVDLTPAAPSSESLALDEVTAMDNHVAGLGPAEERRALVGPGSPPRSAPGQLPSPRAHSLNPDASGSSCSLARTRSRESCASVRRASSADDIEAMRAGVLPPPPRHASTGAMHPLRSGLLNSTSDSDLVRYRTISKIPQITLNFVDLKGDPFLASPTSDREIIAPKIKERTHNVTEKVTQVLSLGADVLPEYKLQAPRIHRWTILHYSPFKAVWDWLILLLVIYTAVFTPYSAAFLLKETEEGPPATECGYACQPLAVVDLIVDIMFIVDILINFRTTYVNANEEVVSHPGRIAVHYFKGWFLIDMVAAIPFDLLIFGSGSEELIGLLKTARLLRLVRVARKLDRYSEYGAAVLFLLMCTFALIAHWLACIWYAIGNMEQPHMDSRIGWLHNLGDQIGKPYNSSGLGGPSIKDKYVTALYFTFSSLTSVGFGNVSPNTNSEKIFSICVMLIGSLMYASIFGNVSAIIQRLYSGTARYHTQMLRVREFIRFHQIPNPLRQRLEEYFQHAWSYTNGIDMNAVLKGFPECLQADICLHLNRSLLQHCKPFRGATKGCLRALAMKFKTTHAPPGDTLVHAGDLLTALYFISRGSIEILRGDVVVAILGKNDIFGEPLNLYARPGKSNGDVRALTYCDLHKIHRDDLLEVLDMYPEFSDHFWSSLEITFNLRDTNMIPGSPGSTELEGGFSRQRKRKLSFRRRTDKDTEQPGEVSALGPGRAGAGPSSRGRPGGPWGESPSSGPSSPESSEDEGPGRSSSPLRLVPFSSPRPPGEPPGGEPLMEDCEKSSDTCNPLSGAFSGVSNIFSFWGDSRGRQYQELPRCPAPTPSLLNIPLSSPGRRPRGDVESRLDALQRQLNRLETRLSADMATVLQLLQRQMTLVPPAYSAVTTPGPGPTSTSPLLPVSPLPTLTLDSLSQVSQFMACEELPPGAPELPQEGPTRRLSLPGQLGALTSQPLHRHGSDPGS

CC(C)OC(=O)N1CCC(Oc2ncnc3c2cnn3-c2ccc(S(C)(=O)=O)cc2F)CC1
EC50 [1]: 33 nM | solubility [2]: soluble | minimal effective dose (Rattus norvegicus [3]): 10 mg/kg | minimal effective dose (Mus musculus): 3 mg/kg | fraction unbound [4]: ≤ 0.01 | fraction unbound [5]: ≤ 0.01 | fraction unbound [6]: ≤ 0.01 | fraction unbound [7]: 0.034 | fraction unbound [8]: 0.07 | Ki (Cytochrome P450 2C9): 100 nM | permeability (Caco-2): permeable | Activity (Salmonella typhimurium): Non-toxic | Activity [9]: Non-toxic | Activity [10]: Non-toxic | IC50 [11]: 3000 nM | Activity (Rattus norvegicus [12]): Active | Tmax [13]: ≤ 120 min | Tmax [14]: ≤ 120 min | Tmax [15]: ≤ 120 min | Tmax [16]: 360 min | bioavailability [17]: 44% | bioavailability [18]: 44% | bioavailability [19]: 44% | bioavailability [20]: 22% | Vdss (Cynomolgus monkey): 0.1 L/kg | Vdss (Rattus norvegicus [21]): 2.6 L/kg | half-life [22]: 48 min | half-life [23]: 48 min | half-life [24]: 48 min | half-life [25]: 48 min | Activity (Rattus norvegicus [26]): 105.2 mg/dL | Activity (Rattus norvegicus [27]): 3.4% | Activity (Rattus norvegicus [28]): 4.7% | Activity (Rattus norvegicus [29]): 359.3 mg/dL | Activity (Rattus norvegicus [30]): 3.5% | Activity (Rattus norvegicus [31]): 8.2% | Activity (Rattus norvegicus [32]): 224.9 g | Activity (Rattus norvegicus [33]): 204.2 g | Activity (Rattus norvegicus [34]): 5.2% | Activity (Rattus norvegicus [35]): 7.3%
